Source: PubChem BioAssay AID504383 (The Scripps Research Institute Molecular Screening Center, 2011)
Among all 2,500 compounds or so, about 1,200 (48%) were called active. So high a share suggests a set chosen from earlier hits. The list shows a part of the results. Unmarked numbers belong to inactive results.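 The calls were made as follows: active = mean activation above the low control average plus 3 SD, as set in the primary screen (cut at about 12% in these data); inactive = the rest.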

Each molecule was assayed against Troponin I, cardiac muscle (Homo sapiens) + Troponin T, cardiac muscle (Homo sapiens) + Troponin C, slow skeletal and cardiac muscles (Homo sapiens) (UniProt P19429+P45379+P63316) (assay: calcium sensitizers of cardiac thin filaments – biochemical, IANBD-TnC fluorescence, triplicate, confirmation (AID 504383;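 also: 0% = DMSO at 0.472 mM calcium and 100% = DMSO at 2.9 mM calcium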)). Settings: IANBD-labeled cardiac RTF, Ca2+ sensitivity fluorescence; at 7.2 µM; active compounds read high; scaled from EC20 to saturating calcium; tested at EC20 calcium, 0.472 mM.
Procedure, shortened: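 Material: labelled regulated thin filaments; Reagent: 0.472 mM calcium; Incubation: 15 min compound incubation with filaments at 25 °C; Detection: filament fluorescence intensity; Evaluation: fluorescence increase normalised to calcium controls; Benchmarks: low control EC20 calcium, high control EC100 calcium.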

| Compound | activation |
| --- | --- |
| O=C(NCC1CCCO1)c1ccc2c(c1)C(=O)N(c1cccc([N+](=O)[O-])c1)C2=O (configuration not stated) | 31.3% (active) |
| COc1ccc(C2(CNC(C)=O)CCCC2)cc1OC | 3.15% |
| O=C(CN1C(=O)NC2(CCCCC2)C1=O)Nc1ccccc1Cl | 12.1% (active) |
| O=[N+]([O-])c1ccc(C2=NN(c3ccccc3)C(c3ccco3)C2)cc1 (configuration not stated) | 1.19% |
| CCN1C(=S)N[C@@H](CCc2ccccc2)[C@H](C(=O)OC)[C@H]1C | 57.4% (active) |
| C=CCn1c(=O)/c(=C/c2cc(OC)c(OC)c(OC)c2)s/c1=C(/C#N)c1nc2ccccc2n1C | 8.61% |
| Clc1ccc(-n2cc(-c3ccc(Br)cc3)[n+]3c2CCCCC3)cc1 | 0.54% |
| COc1ccc(N=Nc2nc3cc(Br)c(Br)cc3n2C)c(OC)c1 | 2020% (active) |
| CCCOc1cc(N(CC)CC)ccc1/C=C(/C#N)c1nc2ccc(C)cc2[nH]1 | 30.9% (active) |
| CCN(CC)c1ccc2cc(C(=O)NCc3ccc(F)cc3)c(=N)oc2c1 | 54.1% (active) |
| Cc1ccc(S(=O)(=O)c2c(N)n(Cc3ccco3)c3nc4ccccc4nc23)cc1 | 8.53% |
| O=C(COc1ccc(Cl)cc1[N+](=O)[O-])N1CCCCCC1 | 5.74% |
| Cc1[nH]c(=S)c(C#N)c(C)c1CCC#N | 8.9% |
| COC(=O)c1ccc2c(c1)C(C)(C)C(/C=C/c1ccccc1O)=[N+]2C | 7.52% |
| CCOc1ccc(CNC(=O)c2ccc(Sc3ccc(Cl)cc3)c(NC(C)=O)c2)cc1 | 16.5% (active) |
| CCOC(=O)Cn1nc2sc3ccccc3n2c(=O)c1=O | 8.56% |
| COCCn1c(-c2ccc(C)cc2)nc2oc3cc(OC)ccc3c(=O)c2c1=O | 10.7% |
| COc1ccc(N=Cc2sc(O)c3ccccc23)cc1 | 152% (active) |
| O=C(Nc1cc2c3c(c1)CC(=O)N3CCC2)C1CC1 | 10.7% |
| O=C(Cc1nc2ccccc2[nH]c1=O)c1ccccc1 | 8.29% |
| NS(=O)(=O)c1ccc(NCc2c(F)cccc2Cl)cc1 | 45.6% (active) |
| CN(C)c1ccc(/C=C(/C#N)C(=O)NCc2ccccc2)o1 | 12.4% (active) |
| CCN(CC)c1ccc(/C=C2\C(=O)c3ccc(C(=O)O)cc3C2=O)cc1 | 28.1% (active) |
| Cc1onc(-c2ccccc2)c1C(=O)Nc1nc(-c2cc(F)ccc2F)cs1 | -0.1% |
| C=CCN1C(=O)C(Cc2cccc(Cl)c2)S/C1=N/N=C/c1ccco1 (configuration not stated) | 6.48% |
| N#CC1(NC(=O)CN2CCN(S(=O)(=O)c3ccccc3F)CC2)CCCC1 | 2.39% |
| COc1cc(/C=C2/SC(=S)N(Cc3ccccc3)C2=O)cc(Cl)c1O | 5470% (active) |
| O=C(C1=C[C@@H](c2ccc(Br)cc2)C[C@@H](OCc2ccc(CO)cc2)O1)N1CCN(Cc2ccc3c(c2)OCO3)CC1 | 4.22% |
| CCCCN(C(=O)c1ccc2c(c1)OCCO2)c1c(N)n(CCCC)c(=O)[nH]c1=O | 3.97% |
| N#CC1=C(N)OC2=C(CC/C2=C\c2ccccc2)C1c1ccccc1 (configuration not stated) | 36.3% (active) |
